# Laboratory results: ChEMBL document CHEMBL1154352, “Toll-like receptor 7 selective synthetic oligoribonucleotide agonists: synthesis and structure-activity relationship studies” (J Med Chem, 2009)
# Activity calls are given as the source filed them. The rule behind the calls is not given here.
# Assays:
# [1] = Metabolic stability in human serum assessed as full length product remaining after 10 mins by HPLC; format: ADME, cell-free; details: read-out: Stability
# Outline: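 About 0.5 A260 units compound in 1% human serum in PBS, 37 °C; aliquot taken at 10 min, analysed by anion-exchange HPLC for percent intact full-length product.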
# PBMC [2] = assay: Immunomodulatory activity in human PBMC assessed as induction of IFN-alpha at 100 ug/ml after 24 hrs
# [3] = target: T1, Toll-like receptor 9 (Mus musculus) (UniProt Q9EQU3); assay: Activation of mouse TLR9 expressed in HEK293 assessed as induction of NF-kappaB activity reporter gene assay; format: cell-based
# T1 sequence (whole entry): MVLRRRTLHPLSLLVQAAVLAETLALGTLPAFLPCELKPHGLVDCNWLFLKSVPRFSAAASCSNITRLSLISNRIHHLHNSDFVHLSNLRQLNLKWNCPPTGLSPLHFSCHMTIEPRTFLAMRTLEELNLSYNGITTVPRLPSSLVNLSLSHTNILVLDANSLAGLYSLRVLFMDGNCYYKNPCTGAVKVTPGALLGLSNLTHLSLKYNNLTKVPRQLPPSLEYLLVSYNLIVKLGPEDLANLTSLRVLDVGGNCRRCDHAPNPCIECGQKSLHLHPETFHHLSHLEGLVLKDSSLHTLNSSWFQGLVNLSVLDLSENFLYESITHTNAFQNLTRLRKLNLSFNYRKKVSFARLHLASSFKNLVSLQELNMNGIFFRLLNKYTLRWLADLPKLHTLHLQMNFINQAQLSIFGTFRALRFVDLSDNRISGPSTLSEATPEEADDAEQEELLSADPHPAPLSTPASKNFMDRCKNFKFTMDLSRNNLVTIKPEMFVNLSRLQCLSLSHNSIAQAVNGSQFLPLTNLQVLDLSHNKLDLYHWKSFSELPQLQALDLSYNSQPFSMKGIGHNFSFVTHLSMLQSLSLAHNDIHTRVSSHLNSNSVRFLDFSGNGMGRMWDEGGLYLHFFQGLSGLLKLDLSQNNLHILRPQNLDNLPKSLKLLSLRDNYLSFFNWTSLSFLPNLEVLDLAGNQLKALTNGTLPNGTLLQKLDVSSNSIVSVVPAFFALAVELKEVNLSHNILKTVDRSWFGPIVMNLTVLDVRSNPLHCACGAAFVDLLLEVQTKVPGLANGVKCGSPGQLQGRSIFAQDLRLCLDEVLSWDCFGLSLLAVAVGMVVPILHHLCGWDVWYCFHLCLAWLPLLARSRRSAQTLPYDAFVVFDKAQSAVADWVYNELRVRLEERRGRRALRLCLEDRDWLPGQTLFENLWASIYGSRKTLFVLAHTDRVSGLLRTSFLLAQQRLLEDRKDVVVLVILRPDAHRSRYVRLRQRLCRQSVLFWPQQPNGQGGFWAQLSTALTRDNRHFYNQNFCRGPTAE
# [4] = target: Toll-like receptor 3 (Homo sapiens) (UniProt O15455); assay: Activation of human TLR3 expressed in HEK293 assessed as induction of NF-kappaB activity reporter gene assay; format: cell-based
# Splenocyte [5] = assay: Immunomodulatory activity in C57BL/6 mouse splenocytes bearing TLR7 receptor assessed as IL6 release at 100 ug/ml after 24 hrs by ELISA; format: functional, cell-based
# Outline: (§1)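 C57BL/6 splenocytes in RPMI 1640 with 10% FBS, penicillin/streptomycin, 2 mM L-glutamine, plated at 5 × 10^6 cells/mL; compounds in PBS added, 37 °C for 24 h. Supernatant IL-12 and IL-6 by ELISA; representative of three independent experiments.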
# PBMC [6] = assay: Immunomodulatory activity in human PBMC assessed as induction of IL12 at 100 ug/ml after 24 hrs; format: functional, cell-based
# Outline: (§2)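 Human PBMCs plated at 5 × 10^6 cells/mL; compounds dissolved in PBS added at various concentrations, 37 °C for 24 h. Supernatant cytokines/chemokines quantified with human Luminex multiplex kit.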
# PBMC [7] = assay: Immunomodulatory activity in human PBMC assessed as induction of TNFalpha at 100 ug/ml after 24 hrs; format: functional, cell-based; outline: as §2
# Splenocyte [8] = assay: Immunomodulatory activity in C57BL/6 mouse splenocytes bearing TLR7 receptor assessed as IL12 release at 100 ug/ml after 24 hrs by ELISA; format: functional, cell-based; outline: as §1
# [9] = target: T2, Toll-like receptor 8 (Homo sapiens) (UniProt Q9NR97); assay: Activation of human TLR8 expressed in HEK293XL assessed as fold induction of NF-kappaB activity at 50 ug/ml after 18 hrs by reporter gene assay relative to control
# T2 sequence (whole entry): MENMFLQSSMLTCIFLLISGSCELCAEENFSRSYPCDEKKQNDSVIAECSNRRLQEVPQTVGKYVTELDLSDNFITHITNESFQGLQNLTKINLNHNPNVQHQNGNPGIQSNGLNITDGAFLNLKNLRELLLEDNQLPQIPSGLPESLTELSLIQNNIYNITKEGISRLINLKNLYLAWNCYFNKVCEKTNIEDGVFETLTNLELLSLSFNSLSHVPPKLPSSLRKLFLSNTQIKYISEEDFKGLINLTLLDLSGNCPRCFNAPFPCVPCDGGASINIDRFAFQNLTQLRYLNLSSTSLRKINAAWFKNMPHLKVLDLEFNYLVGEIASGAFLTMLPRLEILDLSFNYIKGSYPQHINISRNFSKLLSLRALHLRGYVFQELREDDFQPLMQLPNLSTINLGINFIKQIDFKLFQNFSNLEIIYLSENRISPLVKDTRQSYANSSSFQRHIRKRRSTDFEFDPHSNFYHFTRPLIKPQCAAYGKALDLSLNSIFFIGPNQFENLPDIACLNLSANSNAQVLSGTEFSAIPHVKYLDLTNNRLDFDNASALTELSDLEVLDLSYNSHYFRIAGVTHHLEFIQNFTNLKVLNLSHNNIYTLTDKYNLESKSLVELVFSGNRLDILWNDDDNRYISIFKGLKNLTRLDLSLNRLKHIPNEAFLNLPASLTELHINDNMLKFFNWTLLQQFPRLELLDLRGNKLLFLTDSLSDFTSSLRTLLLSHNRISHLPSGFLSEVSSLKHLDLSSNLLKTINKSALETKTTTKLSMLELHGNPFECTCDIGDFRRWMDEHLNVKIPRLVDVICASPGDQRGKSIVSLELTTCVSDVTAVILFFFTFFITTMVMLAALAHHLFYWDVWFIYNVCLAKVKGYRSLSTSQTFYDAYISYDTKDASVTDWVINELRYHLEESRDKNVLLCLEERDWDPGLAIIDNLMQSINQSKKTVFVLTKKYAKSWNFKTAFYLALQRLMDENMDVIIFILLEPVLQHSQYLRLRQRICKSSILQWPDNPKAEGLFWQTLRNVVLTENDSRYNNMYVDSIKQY
# Outline: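 HEK293 cells stably expressing human TLR7 or TLR8, transiently transfected with SEAP reporter plasmid; medium replaced, SIMRA compounds added, 18 h incubation. Supernatant SEAP measured by QuantiBlue; expressed as fold increase in NF-κB activity over PBS control. Tabulated data at 50 μg/mL, representative of three independent experiments.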
# Toll-like receptor 3 (Homo sapiens), sequence (O15455 whole entry): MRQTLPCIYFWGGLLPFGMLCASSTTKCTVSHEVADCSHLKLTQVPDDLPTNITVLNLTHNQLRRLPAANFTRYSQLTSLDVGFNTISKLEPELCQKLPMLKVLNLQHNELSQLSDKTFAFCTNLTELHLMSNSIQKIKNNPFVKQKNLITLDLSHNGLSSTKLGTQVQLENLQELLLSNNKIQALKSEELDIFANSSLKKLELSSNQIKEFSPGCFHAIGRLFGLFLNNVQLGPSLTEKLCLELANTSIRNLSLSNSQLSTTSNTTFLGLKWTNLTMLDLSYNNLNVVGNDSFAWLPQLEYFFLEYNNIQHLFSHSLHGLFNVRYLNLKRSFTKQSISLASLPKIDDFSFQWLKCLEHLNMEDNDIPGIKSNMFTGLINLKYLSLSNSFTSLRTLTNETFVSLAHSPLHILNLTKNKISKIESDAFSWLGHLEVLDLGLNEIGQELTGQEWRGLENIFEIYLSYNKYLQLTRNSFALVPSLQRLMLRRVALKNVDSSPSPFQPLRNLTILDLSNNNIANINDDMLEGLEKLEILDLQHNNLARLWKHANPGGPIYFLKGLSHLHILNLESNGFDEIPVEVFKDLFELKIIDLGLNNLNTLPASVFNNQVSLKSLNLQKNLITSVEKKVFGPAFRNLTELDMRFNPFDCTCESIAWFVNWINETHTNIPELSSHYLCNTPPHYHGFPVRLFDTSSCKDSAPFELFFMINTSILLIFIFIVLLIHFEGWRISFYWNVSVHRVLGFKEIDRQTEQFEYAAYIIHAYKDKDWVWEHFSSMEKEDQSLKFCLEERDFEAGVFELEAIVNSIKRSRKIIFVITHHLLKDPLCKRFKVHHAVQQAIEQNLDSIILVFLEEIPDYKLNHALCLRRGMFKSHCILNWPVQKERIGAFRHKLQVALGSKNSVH
remaining at 10 min [1],Activity [3],Activity [4],Activity (Splenocyte [5]),Activity (Splenocyte [8]),fold change (FC) [9],SMILES,IFN-alpha (PBMC [2]),Activity (PBMC [6]),Activity (PBMC [7])
83%,inactive,inactive,Active,Active,0.4,Nc1ccn([C@@H]2O[C@H](COP(=O)(S)O[C@H]3[C@@H](O)[C@H](n4ccc5c(=O)[nH]c(N)nc54)O[C@@H]3CO[C@H]3[C@@H](O)[C@H](n4cnc5c(N)ncnc54)O[C@@H]3COP(=O)(S)O[C@H]3[C@@H](O)[C@H](n4ccc5c(=O)[nH]c(N)nc54)O[C@@H]3COP(=O)(S)O[C@H]3[C@@H](O)[C@H](n4ccc(=O)[nH]c4=O)O[C@@H]3COP(=O)(S)O[C@H]3[C@@H](O)[C@H](n4ccc(N)nc4=O)O[C@@H]3COP(=O)(S)O[C@H]3[C@@H](O)[C@H](n4ccc5c(=O)[nH]c(N)nc54)O[C@@H]3COP(=O)(S)O[C@H]3[C@@H](O)[C@H](n4ccc(=O)[nH]c4=O)O[C@@H]3COP(=O)(S)O[C@H]3[C@@H](O)[C@H](n4ccc(=O)[nH]c4=O)O[C@@H]3CO)[C@@H](OP(=O)(S)OC[C@H]3O[C@@H](n4ccc(=O)[nH]c4=O)[C@H](O)[C@@H]3OP(=O)(S)OC[C@H]3O[C@@H](n4ccc(=O)[nH]c4=O)[C@H](O)[C@@H]3OP(=O)(S)OCC(O)COP(=O)(S)O[C@H]3[C@@H](O)[C@H](n4ccc(=O)[nH]c4=O)O[C@@H]3COP(=O)(S)O[C@H]3[C@@H](O)[C@H](n4ccc(=O)[nH]c4=O)O[C@@H]3COP(=O)(S)O[C@H]3[C@@H](O)[C@H](n4ccc(N)nc4=O)O[C@@H]3COP(=O)(S)O[C@H]3[C@@H](O)[C@H](n4ccc5c(=O)[nH]c(N)nc54)O[C@@H]3CO[C@H]3[C@@H](O)[C@H](n4cnc5c(N)ncnc54)O[C@@H]3COP(=O)(S)O[C@H]3[C@@H](O)[C@H](n4ccc5c(=O)[nH]c(N)nc54)O[C@@H]3COP(=O)(S)O[C@H]3[C@@H](O)[C@H](n4ccc(=O)[nH]c4=O)O[C@@H]3COP(=O)(S)O[C@H]3[C@@H](O)[C@H](n4ccc(N)nc4=O)O[C@@H]3COP(=O)(S)O[C@H]3[C@@H](O)[C@H](n4ccc5c(=O)[nH]c(N)nc54)O[C@@H]3COP(=O)(S)O[C@H]3[C@@H](O)[C@H](n4ccc(=O)[nH]c4=O)O[C@@H]3COP(=O)(S)O[C@H]3[C@@H](O)[C@H](n4ccc(=O)[nH]c4=O)O[C@@H]3CO)[C@H]2O)c(=O)n1 (stereo partly drawn),145 pg/mL,1370 pg/mL,415 pg/mL
72%,inactive,inactive,Active,Active,0.4,Nc1ccn([C@@H]2O[C@H](CO)[C@@H](OP(=O)(S)OC[C@H]3O[C@@H](n4ccc(=O)[nH]c4=O)[C@H](O)[C@@H]3OP(=O)(S)OC[C@H]3O[C@@H](n4ccc5c(=O)[nH]c(N)nc54)[C@H](O)[C@@H]3OP(=O)(S)OC[C@H]3O[C@@H](n4cnc5c(N)ncnc54)[C@H](O)[C@@H]3OP(=O)(S)OC[C@H]3O[C@@H](n4ccc5c(=O)[nH]c(N)nc54)[C@H](O)[C@@H]3OP(=O)(S)OC[C@H]3O[C@@H](n4cnc5c(N)ncnc54)[C@H](O)[C@@H]3OP(=O)(S)OC[C@H]3O[C@@H](n4cnc5c(N)ncnc54)[C@H](O)[C@@H]3OP(=O)(S)OC[C@H]3O[C@@H](n4ccc5c(=O)[nH]c(N)nc54)[C@H](O)[C@@H]3OP(=O)(S)OC[C@H]3O[C@@H](n4ccc(N)nc4=O)[C@H](O)[C@@H]3OP(=O)(S)OC[C@H]3O[C@@H](n4ccc(=O)[nH]c4=O)[C@H](O)[C@@H]3OP(=O)(S)OC[C@H]3O[C@@H](n4ccc(=O)[nH]c4=O)[C@H](O)[C@@H]3OP(=O)(S)OCC(O)COP(=O)(S)O[C@H]3[C@@H](O)[C@H](n4ccc(=O)[nH]c4=O)O[C@@H]3COP(=O)(S)O[C@H]3[C@@H](O)[C@H](n4ccc(=O)[nH]c4=O)O[C@@H]3COP(=O)(S)O[C@H]3[C@@H](O)[C@H](n4ccc(N)nc4=O)O[C@@H]3COP(=O)(S)O[C@H]3[C@@H](O)[C@H](n4ccc5c(=O)[nH]c(N)nc54)O[C@@H]3COP(=O)(S)O[C@H]3[C@@H](O)[C@H](n4cnc5c(N)ncnc54)O[C@@H]3COP(=O)(S)O[C@H]3[C@@H](O)[C@H](n4cnc5c(N)ncnc54)O[C@@H]3COP(=O)(S)O[C@H]3[C@@H](O)[C@H](n4ccc5c(=O)[nH]c(N)nc54)O[C@@H]3COP(=O)(S)O[C@H]3[C@@H](O)[C@H](n4cnc5c(N)ncnc54)O[C@@H]3COP(=O)(S)O[C@H]3[C@@H](O)[C@H](n4ccc5c(=O)[nH]c(N)nc54)O[C@@H]3COP(=O)(S)O[C@H]3[C@@H](O)[C@H](n4ccc(=O)[nH]c4=O)O[C@@H]3COP(=O)(S)O[C@H]3[C@@H](O)[C@H](n4ccc(N)nc4=O)O[C@@H]3CO)[C@H]2O)c(=O)n1 (stereo partly drawn),123 pg/mL,1750 pg/mL,818 pg/mL
